The term MIC90 denotes an inhibitory concentration at the 90% level, which refers to growth in some studies and to a panel of isolates in others. Read a low MIC90 as greater potency.

Converted amounts (≈) assume the structure as drawn.

Type in all cases: functional
Experiment [1] has as its system Mycobacterium tuberculosis. Kind of experiment: Antimycobacterial activity against patient derived extreme drug resistance Mycobacterium tuberculosis isolate 3 incubated for 7 days by MTT-based broth microdilution assay. To be noted: isolate 3, 168 h. The method in brief: (§1)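 Drug-resistant clinical isolates from Lisbon patients (2008–2009) grown in MB7H9 + 10% OADC at 37 °C to OD600 0.8, diluted to ~10^5 cells/mL; equal volume added to 2-fold serial compound dilutions. Plates sealed, 7 days at 37 °C, then MTT to final 2.5% overnight; MIC = lowest concentration with no colour change; triplicate.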
For orientation: Broth dilution looks for growth in wells or tubes with falling amounts of substance.

Experiment [2] has as its system Mycobacterium tuberculosis. Kind of experiment: Antimycobacterial activity against patient derived INH/RIF resistance Mycobacterium tuberculosis isolate 2 incubated for 7 days by MTT-based broth microdilution assay. The conditions noted are these: isolate 2, 168 h. The method in brief: as §1
Experiment [3] has as its system Mycobacterium tuberculosis. The experiment can be described thus: Antimycobacterial activity against patient derived INH/RIF resistance Mycobacterium tuberculosis isolate 1 incubated for 7 days by MTT-based broth microdilution assay. To be noted: isolate 1, 168 h. The method in brief: as §1

Consider `Cc1ccc(Nc2nc(-c3cc(C(=O)Nc4ccccc4)no3)cs2)cc1`, for which the values for the MIC90 in experiment [1], in experiment [2] and in experiment [3] were 2 µg/mL (≈ 5.31 µM), 1 µg/mL (≈ 2.66 µM) and 2 µg/mL (≈ 5.31 µM), respectively.

As to `Cc1ccc(Nc2nc(-c3cc(C(=O)Nc4ccccn4)no3)cs2)cc1`, the MIC90 was found to be 2 µg/mL (≈ 5.3 µM) in experiment [1], 1 µg/mL (≈ 2.65 µM) in experiment [2] and 2 µg/mL (≈ 5.3 µM) in experiment [3].

For the origin of these results see ChEMBL document CHEMBL4038332, “Substituted N-Phenyl-5-(2-(phenylamino)thiazol-4-yl)isoxazole-3-carboxamides Are Valuable Antitubercular Candidates that Evade Innate Efflux Machinery” (J Med Chem, 2017).
